Assay results collected from several papers.
Target: Death-associated protein kinase 2 (DAPK2, Homo sapiens, UniProt Q9UIK4)

CN1CC(Oc2cnc(C#N)cc2-c2ccn3nc(NC(=O)C4CC4)cc3c2)C1  inhibition (enzyme activity; inhibitor; 1 µM): 0%
O=C1NC(=O)c2cc(Nc3ccc(F)cc3)c(Nc3ccc(F)cc3)cc21  remaining signal (cell-free assay; 0.5 µM): 96.7%
CC(C)(C)c1nc(-c2cccc(NS(=O)(=O)c3c(F)cccc3F)c2F)c(-c2ccnc(N)n2)s1  remaining activity (enzyme activity; inhibitor; radiometric; 1 µM): 92%
CCCOc1ccc(OC)c(F)c1C(=O)c1ccc(C(=O)N[C@@H]2CNC[C@H]2NC(=O)c2ccc3[nH]ncc3c2)cc1  remaining activity (enzyme activity; inhibitor; 10 µM): 84%
COc1ccc2c(c1)O[C@@H](c1ccc(OC)c(OC)c1)C[C@H]2NC(=O)C1(c2ccc3c(c2)OC(F)(F)O3)CC1  remaining binding (cell-free assay; competition with immobilised ligand; 1 µM): 98%
N[C@H]1CCN(c2nccc(-c3cnn4ncccc34)n2)C1  remaining binding (binding; 1 µM): 98%
CC(C)(O)[C@H]1CC[C@H](Nc2ccc3ncc(-c4cccc(C(F)(F)F)c4)n3n2)CC1  remaining activity (enzyme activity; inhibitor; 1 µM): 107%
Cc1ccc(C(=O)Nc2ccc(CN3CCN(C)CC3)c(C(F)(F)F)c2)cc1C#Cc1cnc2cccnn12  remaining activity (enzyme activity; inhibitor; 23.5 nM): 100%
C[C@@H]1CN(c2cc(-c3nn(C)c4ccc(OC5(C)CC5)cc34)ncn2)C[C@H](C)O1  remaining binding (cell-free assay; competition with immobilised ligand; 1 µM): 89%
Nc1ncnc2occ(-c3ccc(NC(=O)Nc4cc(C(F)(F)F)ccc4F)cc3)c12  remaining signal (cell-free assay; inhibitor; 20 µM): 25%
CO[C@@H](C)c1c(Nc2ccc([C@@H](N(C)C(=O)C3CCS(=O)(=O)CC3)C(F)(F)F)cc2)cnc2cc(Cl)nn12  remaining binding (binding; competition with immobilised ligand; 1 µM): 41%
CNC(=O)c1cc(Oc2ccc(NC(=O)Nc3ccc(Cl)c(C(F)(F)F)c3)cc2)ccn1  inhibition (enzyme activity; inhibitor; 0.3 µM): 5%
COc1cc(-c2cn(C3CCc4c(F)cccc4N(CC(F)(F)F)C3=O)nn2)ccc1-n1cnc(C)c1 (stereo not shown)  remaining binding (cell-free assay; competition with immobilised ligand; 1 µM): 100%
Cc1ccc(NC(=O)c2ccc(C)c(C(F)(F)F)c2)cc1C#Cc1nn(C2CCC(O)CC2)c2ncnc(N)c12 (stereo not shown)  remaining signal (cell-free assay; 10 µM): 95%
CC(C)(O)c1cncc(-c2nc3ccc(F)cc3n2C2CC2)c1  remaining binding (cell-free assay; competition with immobilised ligand; 1 µM): 100%
Cc1ccc(Nc2nccc(N(C)c3ccc4c(C)n(C)nc4c3)n2)cc1S(N)(=O)=O  inhibition (enzyme activity; inhibitor; 10 µM): -4%
